In ChEMBL document CHEMBL1221240, “An efficient one-pot synthesis of heterocycle-fused 1,2,3-triazole derivatives as anti-cancer agents” (Bioorg Med Chem Lett, 2010) one finds IC50 data, which are given here for 13 compounds.

A word on the IC50: it is the concentration needed to halve the response being measured. High values mean weaker potency, low ones greater potency.

What all share (assay type): functional, cell-based
Assay [1] deals with A-431. Briefly: Cytotoxicity against human A431 cells by MTT assay. In a few lines: (§1)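 In vitro MTT assay on human tumour cells: myeloid leukaemia K562 and HL-60, ovarian carcinoma Skov-3, epidermoid carcinoma A431, and lung adenocarcinoma A549. IC50 is the concentration that lowers optical density of treated cells by 50% relative to untreated cells. Values are means of three independent determinations.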
For orientation: Tetrazolium assays rely on reduction of a dye to a coloured formazan, in cell work by metabolically active cells.

The subject of assay [2] is A549. Kind of assay: Cytotoxicity against human A549 cells by MTT assay. Put shortly:
as §1

Assay [3] deals with HepG2. Kind of assay: Cytotoxicity against human HepG2 cells by MTT assay.
Assay [4] concerns K562. Kind of assay: Cytotoxicity against human K562 cells by MTT assay. In a few lines: as §1
The subject of assay [5] is SK-OV-3. Briefly: Cytotoxicity against human SKOV3 cells by MTT assay. Put shortly: as §1
Assay [6] has as its system HL-60. Briefly: Cytotoxicity against human HL60 cells by MTT assay. In a few lines: as §1

Values after ≈ are worked out from the molar mass of the structure shown. Bounds are passed on as bounds.

With `COc1ccc(C(=O)c2nnn3c2NCC3)cc1`, the IC50 is above 200 µg/mL in assay [1]; above 200 µg/mL in assay [2]; above 200 µg/mL in assay [3]; 2.8 µg/mL (≈ 11.5 µM) in assay [4]; 159 µg/mL (≈ 651 µM) in assay [5]; above 200 µg/mL in assay [6].

`Cc1ccc(C(=O)c2nnn3c2NCC3)cc1`: the IC50 in assay [1] is above 200 µg/mL; in assay [2], above 200 µg/mL; in assay [3] it was above 200 µg/mL; in assay [4], 9.4 µg/mL (≈ 41.2 µM); in assay [5] it was above 200 µg/mL; in assay [6] it was above 200 µg/mL.

With `O=C(c1ccccc1)c1nnn2c1NCC2`, the IC50 in assay [1] was above 200 µg/mL; in assay [2], above 200 µg/mL; in assay [3] it was above 200 µg/mL; in assay [4] it was 92 µg/mL (≈ 429 µM); in assay [5] it was above 200 µg/mL; in assay [6] it was above 200 µg/mL.

For the compound `O=C(c1ccc(Cl)cc1)c1nnn2c1NCC2`, the 50% inhibitory concentration (IC50) in assay [1] is 57.6 µg/mL (≈ 232 µM); in assay [2] it was above 200 µg/mL; in assay [3], above 200 µg/mL; in assay [4], 16.1 µg/mL (≈ 64.7 µM); in assay [5], above 200 µg/mL; in assay [6], above 200 µg/mL.

Take `CC(=O)c1nnn2c1NCC2`: the IC50 in assay [1], in assay [2], in assay [3], in assay [4], in assay [5] and in assay [6] was above 200 µg/mL each time.

As for `COc1ccc(C(=O)c2nnn3c2NCCC3)cc1`, the 50% inhibitory concentration (IC50) in assay [1] was 64.4 µg/mL (≈ 249 µM); in assay [2] it was above 200 µg/mL; in assay [3], above 200 µg/mL; in assay [4], 3.4 µg/mL (≈ 13.2 µM); in assay [5], 190 µg/mL (≈ 736 µM); in assay [6], above 200 µg/mL.

`Cc1ccc(C(=O)c2nnn3c2NCCC3)cc1`: the IC50 in assay [1] is above 200 µg/mL; in assay [2] it was above 200 µg/mL; in assay [3], above 200 µg/mL; in assay [4], 1.5 µg/mL (≈ 6.19 µM); in assay [5] it was 124 µg/mL (≈ 512 µM); in assay [6], above 200 µg/mL.

For the compound `O=C(c1ccccc1)c1nnn2c1NCCC2`, the concentration for half-maximal inhibition (IC50) in assay [1] was above 200 µg/mL; in assay [2] it was above 200 µg/mL; in assay [3] it was above 200 µg/mL; in assay [4], 28.6 µg/mL (≈ 125 µM); in assay [5], above 200 µg/mL; in assay [6], above 200 µg/mL.

In the case of `O=C(c1ccc(Cl)cc1)c1nnn2c1NCCC2`, the IC50 in assay [1] is above 200 µg/mL; in assay [2] it was above 200 µg/mL; in assay [3] it was above 200 µg/mL; in assay [4] it was 3.2 µg/mL (≈ 12.2 µM); in assay [5], above 200 µg/mL; in assay [6] it was above 200 µg/mL.

In the case of `COc1ccc(C(=O)c2nnn3c2OCC3)cc1`, the 50% inhibitory concentration (IC50) in assay [1] was 1.9 µg/mL (≈ 7.75 µM); in assay [2], 58 µg/mL (≈ 237 µM); in assay [3], above 200 µg/mL; in assay [4] it was 1 µg/mL (≈ 4.08 µM); in assay [5], 9.6 µg/mL (≈ 39.1 µM); in assay [6], 21.1 µg/mL (≈ 86 µM).

Consider `Cc1ccc(C(=O)c2nnn3c2OCC3)cc1`, for which the half-maximal inhibitory concentration (IC50) in assay [1] is 12.7 µg/mL (≈ 55.4 µM); in assay [2] it was 79 µg/mL (≈ 345 µM); in assay [3], 198 µg/mL (≈ 864 µM); in assay [4] it was 127 µg/mL (≈ 554 µM); in assay [5] it was 8.5 µg/mL (≈ 37.1 µM); in assay [6], 13.7 µg/mL (≈ 59.8 µM).

Consider `O=C(c1ccccc1)c1nnn2c1OCC2`, for which the half-inhibitory concentration (IC50) was 10.8 µg/mL (≈ 50.2 µM) in assay [1]; 78 µg/mL (≈ 362 µM) in assay [2]; above 200 µg/mL in assay [3]; above 200 µg/mL in assay [4]; 66.1 µg/mL (≈ 307 µM) in assay [5]; 17.2 µg/mL (≈ 79.9 µM) in assay [6].

Consider `O=C(c1ccc(Cl)cc1)c1nnn2c1OCC2`, for which the concentration for half-maximal inhibition (IC50) in assay [1] was 3.8 µg/mL (≈ 15.2 µM); in assay [2], 42 µg/mL (≈ 168 µM); in assay [3], above 200 µg/mL; in assay [4], above 200 µg/mL; in assay [5], 8.6 µg/mL (≈ 34.4 µM); in assay [6], 6.5 µg/mL (≈ 26 µM).
